The series in a line: Toxicity liver stage against HepG2, at 10uM. The arrangement: test concentration 10 uM, cell line HepG2-A16-CD81EGFP. The conditions noted are these: human, HepG2-A16-CD81EGFP cells; read-out: INHIBITION
Type of series: cell-based. The essentials:
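Uninfected HepG2-A16-CD81EGFP cells, 3 × 10^3 per well, 1536-well, plated on prespotted compound at 10 μM final, parasite-free screening media added to match infected plates; puromycin 10 μM positive, DMSO 0.5% negative; run in parallel with 48 h PbLuc assay at 37 °C, 5% CO2; viability by CellTiter-Glo luminescence, normalized to controls.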
`CC(C)(C)n1ncc2c(=O)n(CC(=O)NCc3ccccc3Cl)cnc21`: the cytotoxicity at 10 µM was -9.03%.

Consider `FC(F)(F)c1ccc2nc([C@H]3CCN(C4CCCCC4)C3)[nH]c2c1`, for which the cytotoxicity at 10 µM is -0.668%.

In the case of `CC(C)n1ncc2c1NC(=O)CC21C(=O)Nc2c(Cl)ccc(Cl)c21` (stereo unspecified), the cytotoxicity at 10 µM is 1.19%.

Regarding `O=C(Nc1nc2c(s1)CN(S(=O)(=O)C1CC1)CC2)c1ccc(Cl)s1`, the cytotoxicity at 10 µM was 21.3%.

Regarding `CC(=O)NCC(=O)N1Cc2cc(-c3cc[nH]n3)ccc2C1c1cnco1` (stereo unspecified), the cytotoxicity at 10 µM was 13.5%.

`O=C(c1cnccn1)N1CC[C@H]2[C@H]1CCN2S(=O)(=O)C1CC1`: the cytotoxicity at 10 µM was -168%.

As to `O=C(c1cc(F)cc(F)c1)N1CCC2(CC1)CC2`, the cytotoxicity at 10 µM stood at 5.04%.

Take `O=C(c1nn[nH]c1Nc1ccc(Cl)cc1)N1CCCCCC1`: the cytotoxicity at 10 µM was determined as 34.5%.

For the compound `Cc1cccc(CN2CCCC2c2cccc(Nc3nccs3)n2)c1` (stereo unspecified), the cytotoxicity at 10 µM worked out at 0.81%.

Regarding `CC1CCN(c2ncc(-c3ccccc3F)c(-c3nccn3C)n2)CC1`, the cytotoxicity at 10 µM stood at 27.1%.

Consider `CCN(CC)S(=O)(=O)N1CC[C@H](c2ccccc2)[C@@H]2[C@H]1CCCCN2C`, for which the cytotoxicity at 10 µM was found to be 3.74%.

Turning to `Nc1cc(-c2cccs2)nn(CC(=O)N2CCc3ccccc32)c1=O`, the cytotoxicity at 10 µM was -10%.

`c1cnc(N2CCCC(c3cc4cccnc4[nH]3)C2)nc1` (stereo unspecified): the cytotoxicity at 10 µM was -9.42%.

Regarding `CSc1ccc(CN2CCCC3(CNC(=O)c4ccccc4O3)C2)cc1` (stereo unspecified), the cytotoxicity at 10 µM was 3.52%.

Take `Cc1cc(C)c2cc(CNC3CCCCC3)c3nn(C)c(=O)n3c2c1`: the cytotoxicity at 10 µM was -4.55%.

`COc1ccc(C2Nc3cc(Cl)ccc3C3=NCCN32)cc1OC` (stereo unspecified): the cytotoxicity at 10 µM was 1.05%.

Consider `COC(=O)CC(NC(=O)c1cccc(CS(C)(=O)=O)c1)c1cccs1` (stereo unspecified), for which the cytotoxicity at 10 µM is -44.8%.

As to `O=C(O)c1ccc(S(=O)(=O)Nc2cnn(CC(F)(F)F)c2)cc1`, the cytotoxicity at 10 µM is -7.52%.

Consider `CCN1CCOC(CNCc2ccc(C)s2)C1` (stereo unspecified), for which the cytotoxicity at 10 µM worked out at 2.35%.

In the case of `COc1cccc(-c2ccc(CNC(=O)c3ccc(=O)n(C)c3)cc2)c1`, the cytotoxicity at 10 µM came out at 22.3%.

Turning to `c1cc(N2CCC(CN3CCOCC3)CC2)c2sccc2n1`, the cytotoxicity at 10 µM was found to be 10.8%.

In the case of `CCc1cnc(CNC(=O)NCCc2ccc(O)cc2)s1`, the cytotoxicity at 10 µM was found to be 2.31%.

With `Cc1cc(C)c(CNC(=O)NCCNc2cnccn2)c(=O)[nH]1`, the cytotoxicity at 10 µM is -43.6%.

With `COc1ncc(NCc2ccc(Cl)c(Cl)c2)cc1C(N)=O`, the cytotoxicity at 10 µM came to 32.7%.

Take `CC(NC(=O)CN1CCN(c2ccncc2Cl)CC1)c1ccco1` (stereo unspecified): the cytotoxicity at 10 µM is -6.02%.

Turning to `COCCNc1ccccc1CNC(=O)NCc1nc(C)c(C)s1`, the cytotoxicity at 10 µM was 5.75%.

As for `Cc1cnn(Cc2cc(F)ccc2F)c1NC(=O)CNC(=O)C1CC1`, the cytotoxicity at 10 µM is 2.3%.

In the case of `Cc1n[nH]c(C)c1C1COCCN1c1ncnc2sccc12` (stereo unspecified), the cytotoxicity at 10 µM was determined as 23.1%.

For the compound `Cc1ccc(S(=O)(=O)N2CCCCC(N3CCN(C)CC3)C2)cc1F` (stereo unspecified), the cytotoxicity at 10 µM came out at 6.24%.

Consider `C1=C(c2c[nH]c3ncccc23)CCN(Cc2nnc(C3CC3)o2)C1`, for which the cytotoxicity at 10 µM amounted to 30.7%.

As for `Cc1cc(NCC2(O)CCOCC2)nc2ccccc12`, the cytotoxicity at 10 µM is -8.98%.

Turning to `CCC(Nc1ccc(Oc2ccc(C#N)cc2OC)cc1)C(N)=O` (stereo unspecified), the cytotoxicity at 10 µM amounted to 65.7%.

In the case of `CNC(=O)CCN1CCCCCC1c1ccc(C)o1` (stereo unspecified), the cytotoxicity at 10 µM was -10.2%.

Take `O=C(c1cc[nH]n1)N(Cc1ccccc1)CC1CCC1`: the cytotoxicity at 10 µM is -6.74%.

`COCCN1CCC(CNC(=O)c2cc(Cl)c[nH]2)CC1`: the cytotoxicity at 10 µM was found to be 5.2%.

On to `CCC(C(=O)Nc1ccc2nc(C)oc2c1)N1CCCC1=O` (stereo unspecified), for which the cytotoxicity at 10 µM was -41.9%.

As to `O=C1NCCN1C1CCN(c2ccnc(-c3ccccc3)n2)CC1`, the cytotoxicity at 10 µM worked out at 36.2%.

For `CCOCCCC(=O)Nc1cc(C(N)=O)ccc1N1CCCCC1`, the cytotoxicity at 10 µM was -48%.

Consider `CCN1CCN(CCNc2nc3ccc(C)cc3c(=O)n2C)CC1`, for which the cytotoxicity at 10 µM was 10.7%.

As to `CNc1nc(CNC(=O)Nc2ccc(OC(C)C)cc2F)cs1`, the cytotoxicity at 10 µM came to 61.2%.

`Cc1cc(C)n(C2CN(CC(=O)N(C)Cc3ccc(C)o3)C2)n1`: the cytotoxicity at 10 µM was -6.24%.

With `CCN1CCN(C)C2(CCN(C(=O)CC(F)(F)F)CC2)C1=O`, the cytotoxicity at 10 µM turned out to be 0.797%.

Turning to `Cc1cccc(S(=O)(=O)N2CCC3(CC2)CC(N(C)C)CO3)c1` (stereo unspecified), the cytotoxicity at 10 µM was -126%.

Take `CC(C)NC(=O)[C@@H]1CN(Cc2nccs2)C[C@H]2OCC[C@H]21`: the cytotoxicity at 10 µM is -93.5%.

As for `Cn1cc(N2CC3(CCN(C(=O)c4cccn4C)CC3)OCC2=O)cn1`, the cytotoxicity at 10 µM was -81.1%.

In the case of `CC(=O)N1CCC2(CCN(Cc3ccc(Cl)c(C(F)(F)F)c3)CC2)C1`, the cytotoxicity at 10 µM was -81.9%.

In the case of `Cc1ncc(-c2ccnc(NCCc3ccc(F)cc3)n2)c(=O)[nH]1`, the cytotoxicity at 10 µM is -7.3%.

Regarding `CC(C)Nc1nc2c(s1)C(=O)CN(C(=O)NCc1ccccc1)C2`, the cytotoxicity at 10 µM is 75.6%.

For the compound `COc1ccc2nc(CNC(=O)c3cc(C(C)C)no3)[nH]c2c1`, the cytotoxicity at 10 µM was -0.527%.

With `CCn1cc(CN2CCCC(COc3ccc(F)cc3)C2)cn1` (stereo unspecified), the cytotoxicity at 10 µM was -59.6%.

Consider `CCC(C(=O)N(Cc1ccccn1)C1CCCCC1)n1cccn1` (stereo unspecified), for which the cytotoxicity at 10 µM was -45.3%.

Turning to `CCNc1ncc(C(=O)N[C@@H](C)[C@H](O)c2ccccc2)cn1`, the cytotoxicity at 10 µM was -4.71%.

In the case of `CCc1nc(N)nc(N(C)Cc2nncn2CCOC)c1C`, the cytotoxicity at 10 µM was -6.41%.

`Cc1cccc(N2CCN(CCC(=O)NCc3ccc(C)s3)CC2)c1`: the cytotoxicity at 10 µM is -0.432%.

With `COc1ccc(Cl)cc1-n1cnc(CCNC(C)=O)c1`, the cytotoxicity at 10 µM stood at 2.29%.

For `COCCC(=O)NCC1COc2cc(OC)ccc2C1` (stereo unspecified), the cytotoxicity at 10 µM came out at 0.0723%.

Turning to `Cc1cc(CNC(=O)CCCN2CCCCC2)n(C)n1`, the cytotoxicity at 10 µM is -10.3%.

Take `COCC(=O)N1CCCN(Cc2c(C)nc3ccc(Cl)cn23)CC1`: the cytotoxicity at 10 µM amounted to 5.39%.

`CN1CCc2[nH]nc(C(=O)N3CCC4(CCCO4)CC3)c2C1`: the cytotoxicity at 10 µM is -47.1%.

With `Fc1cccc2ncnc(NCCCc3ccncc3)c12`, the cytotoxicity at 10 µM was found to be 7.02%.

On to `CCN(CCN(C)C)c1nc(CCN)nc2sc(C)c(C)c12`, for which the cytotoxicity at 10 µM is -1.78%.

For `COc1ccc2c(c1)Cc1c-2nc(N)c(C#N)c1C1CCOC1` (stereo unspecified), the cytotoxicity at 10 µM was 24.4%.

As for `CN1CCCC(CCC(=O)N2CCc3sc(C(=O)N(C)C)cc3C2)C1` (stereo unspecified), the cytotoxicity at 10 µM amounted to 1.42%.

For `CC(C)N1CCC(C(=O)N2CCC(c3ccc(F)cc3)C2)CC1` (stereo unspecified), the cytotoxicity at 10 µM is -58.1%.

Turning to `NCC1Cc2cc(Oc3cc(F)c(CN4CCCC4)c(F)c3)ccc2O1` (stereo unspecified), the cytotoxicity at 10 µM is -8.97%.

Turning to `O=C(c1cn(CC(=O)N2CCCC2)c2ccccc12)C1CC1`, the cytotoxicity at 10 µM is 14.2%.

As to `NC(=O)c1ccccc1-n1cc(-c2cccc(C(=O)O)c2)cn1`, the cytotoxicity at 10 µM was -5.65%.

For the compound `CN(CC1CCCCO1)c1nc(-c2cccnc2)nc2c1CCNC2` (stereo unspecified), the cytotoxicity at 10 µM was 3.01%.

Turning to `CC(=O)N1CCc2c(nc(N(C)C)nc2NCCCn2ccnc2C)C1`, the cytotoxicity at 10 µM was -7.42%.

In the case of `CNCc1cn(C2CCN(C(=O)NCc3ccco3)CC2)nn1`, the cytotoxicity at 10 µM was found to be 1.11%.

As to `COC(=O)Cn1c(C)cc(=O)c2cc(F)ccc21`, the cytotoxicity at 10 µM amounted to 2.63%.

Take `CCC(NC(=O)C1CCN(S(C)(=O)=O)CC1)c1ccc(OC)cc1` (stereo unspecified): the cytotoxicity at 10 µM was -1.82%.

Regarding `CCc1cc(N2CCC(n3cc(C(=O)NCC(C)C)nn3)CC2)ncn1`, the cytotoxicity at 10 µM worked out at 41.4%.

As for `Fc1ccc(CCC2CCCN(Cc3c[nH]cn3)C2)c(F)c1` (stereo unspecified), the cytotoxicity at 10 µM was -6.51%.

In the case of `COc1ccc(-c2cc[nH]n2)cc1CNC1CCCC1`, the cytotoxicity at 10 µM is -52.8%.

Turning to `CO[C@H]1C[C@@H](O)C12CCN(C(=O)CCCOc1ccccc1)CC2`, the cytotoxicity at 10 µM was -2.22%.

Consider `O=C(NCc1cc(N2CCOCC2)ncn1)c1cccc(CO)n1`, for which the cytotoxicity at 10 µM was -7.76%.

Regarding `CC(C)n1ccnc1C1CCCN(c2ccnc3ccccc23)C1` (stereo unspecified), the cytotoxicity at 10 µM was found to be 38.4%.

For the compound `O=C(CNCCn1cccn1)NCC1(c2ccccc2)CCC1`, the cytotoxicity at 10 µM was -26.7%.

As to `Cc1ccc(CNCc2ccc(-n3nc(C)cc3C)nc2)cc1`, the cytotoxicity at 10 µM is -0.164%.

Turning to `c1ccc2sc(CN3CCOC(Cn4cccn4)C3)nc2c1` (stereo unspecified), the cytotoxicity at 10 µM is -10.2%.

For `CNS(=O)(=O)c1cccc(CNc2nccc(C(F)(F)F)n2)c1`, the cytotoxicity at 10 µM is 17.2%.

For the compound `CC(O)CNCc1ccc(OCc2ccc3c(c2)OCCO3)cc1` (stereo unspecified), the cytotoxicity at 10 µM is -4.61%.

With `Cc1cc(F)ccc1-c1ccccc1CC1CNCCNC1=O` (stereo unspecified), the cytotoxicity at 10 µM was 5.08%.

In the case of `CCn1cc2c(n1)CN(Cc1nccs1)CC2COCC1CC1` (stereo unspecified), the cytotoxicity at 10 µM is 6.07%.

For `N#Cc1ccc(N2CCC3(CC2)CC(Oc2cccnc2)CO3)cc1` (stereo unspecified), the cytotoxicity at 10 µM is 50.9%.

As to `Cn1cc(CNC2CCC(O)CC2)c(-c2cc3ccccc3o2)n1` (stereo unspecified), the cytotoxicity at 10 µM is -48%.

Regarding `CCS(=O)(=O)N1CCC2(CC1)CN(CC1CCOC1)c1ccccc12` (stereo unspecified), the cytotoxicity at 10 µM was -85.9%.

On to `COc1cc(N2C[C@@H]3COC[C@]3(COc3ncccc3F)C2)ncn1`, for which the cytotoxicity at 10 µM is -67.5%.

With `O=S(=O)(c1cccs1)N1CC[C@@H](O)[C@@H]1Cc1ccncc1`, the cytotoxicity at 10 µM is -72.8%.

Turning to `CCN(CC)Cc1cn2c(n1)CN(C(=O)Cc1ccsc1)CC2`, the cytotoxicity at 10 µM was -143%.

On to `CC(C)N(C)Cc1cn2c(n1)CN(C(=O)Cc1ccccc1)CC2`, for which the cytotoxicity at 10 µM is -135%.

Take `Cc1noc(C)c1CN1CC[C@@H](OCC2CC2)[C@@H](Cc2ccccc2)C1`: the cytotoxicity at 10 µM amounted to 11.5%.

Consider `Cc1ccc(CN2CCn3cc(CN4CCN(C)CC4)nc3C2)cc1`, for which the cytotoxicity at 10 µM was -125%.

With `CCOc1cc(C=Cc2ncc(C(=O)NC)s2)ccc1OC`, the cytotoxicity at 10 µM is -0.58%.

For `CCOc1c(Br)cc(C2c3c(n[nH]c3C)N=C3COC(=O)C32)cc1OC` (stereo unspecified), the cytotoxicity at 10 µM was found to be 47.1%.

The values are drawn from ChEMBL document CHEMBL4513216, “Probing the Open Global Health Chemical Diversity Library for Multistage-Active Starting Points for Next-Generation Antimalarials” (ACS Infect Dis, 2020).
